Assays:
Rattus norvegicus [1] = assay: Percentage change unpunished lever presses from mean score on 6-8 rats at 5 mg/kg po1h pretest; type: functional
Rattus norvegicus [2] = assay: Percentage change punished lever presses from mean score on 6-8 rats at 5 mg/kg po1h pretest; type: functional
How it was run: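 Geller–Seifter conflict test in trained rats, groups of 6–8, oral dosing. Lever pressing for food reward on a multiple schedule: five 3-min VI30 components alternating with five 3-min light-signalled FR5 components, where reward came with footshock (15 ms pulses at 200 ms intervals for 1 s). Punished presses compared with each of 2 preceding vehicle-treated test days by two-way ANOVA of square-root-transformed data.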

CN1C(=O)CN=C(c2ccccc2)c2cc(Cl)ccc21 [DIAZEPAM]
Change (Rattus norvegicus [1]): -19% | Change (Rattus norvegicus [2]): 70%

Source: ChEMBL document CHEMBL1131637, “Novel and selective 5-HT2C/2B receptor antagonists as potential anxiolytic agents: synthesis, quantitative structure-activity relationships, and molecular modeling of substituted 1-(3-pyridylcarbamoyl)indolines” (J Med Chem, 1998)
